The source of these data is ChEMBL document CHEMBL1127424, “7-azetidinylquinolones as antibacterial agents. 2. Synthesis and biological activity of 7-(2,3-disubstituted-1-azetidinyl)-4-oxoquinoline- and -1,8-naphthyridine-3-carboxylic acids. Properties and structure-activity relationships of quinolones with an azetidine moiety” (J Med Chem, 1994).

Series [1] can be described thus: Measured ionization constant (pKa). The format is physicochemical. The note with it: read-out: pKa1. An outline of the steps:
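Spectrophotometric titration at 20 ± 1 °C, 0.1 M ionic strength, pH varied with H2SO4 or NaOH made up in the compound stock. Absorbance followed at compound-specific wavelengths chosen from 200–400 nm scans. pKa1 and pKa2 taken as the inflection points of the two-step absorbance vs pH curve.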

Series [2] in a line: HPLC capacity factor (k'). The format is ADME. An outline of the steps: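 Ion-pair reversed-phase HPLC on ODS-2 (10 μm) at 45 °C. Mobile phase: 10 mM sodium heptanesulfonate plus 50 mM KH2PO4 (pH 3.5)–methanol 45:55, 1 mL/min. Samples at 100 μg/mL in DMF, injected in duplicate, UV 280 nm. k' = (tR − t0)/t0.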
For series [3], the system named is Enterobacter cloacae. The experiment in a line: In vitro minimum inhibitory concentration for Enterobacter cloacae ATCC 23355. The format is functional.
The subject of series [4] is Pseudomonas aeruginosa. Put plainly: In vitro minimum inhibitory concentration for Pseudomonas aeruginosa ATCC 10145. The format is functional. The procedure, abridged:
(§1)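 Serial 2-fold agar dilution in Mueller Hinton medium, run alongside a reference quinolone. Inoculum adjusted to 10⁸ cfu/mL; compound range 0.007–16 μg/mL.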

Series [5] relates to Morganella morganii. Put plainly: In vitro minimum inhibitory concentration for Morganella morganii ATCC 8019. The format is functional. An outline of the steps: as §1
For series [6], the system named is Staphylococcus epidermidis. The experiment in a line: In vitro minimum inhibitory concentration for Staphylococcus epidermidis ATCC 155-1. Format: functional. The procedure, abridged: as §1
The test system of series [7] is Bacillus subtilis. The experiment in a line: In vitro minimum inhibitory concentration for Bacillus subtilis ATCC 6633. Format: functional. The procedure, abridged: as §1
Series [8] deals with Proteus vulgaris. The experiment in a line: In vitro minimum inhibitory concentration for Proteus vulgaris ATCC 8427. Format: functional. An outline of the steps:
as §1

Series [9] relates to Klebsiella pneumoniae. The experiment in a line: In vitro minimum inhibitory concentration to inhibit Klebsiella pneumoniae ATCC 10031. The format is functional. The procedure, abridged:
as §1

The subject of series [10] is Enterococcus faecalis. Put plainly: In vitro minimum inhibitory concentration for Streptococcus faecalis ATCC 10541. Format: functional. An outline of the steps: as §1
The test system of series [11] is Staphylococcus aureus. Put plainly: In vitro minimum inhibitory concentration for Staphylococcus aureus ATCC 25178. Format: functional. The procedure, abridged: as §1
Series [12] relates to Escherichia coli. Put plainly: In vitro minimum inhibitory concentration for Escherichia coli ATCC 10799. Format: functional. An outline of the steps: as §1
Series [13] concerns Bacillus cereus. The experiment in a line: In vitro minimum inhibitory concentration for Bacillus cereus ATCC 11778. The format is functional. The procedure, abridged: as §1

In brackets after ≈: the same amount, converted by molar mass.

As for `CC1([N+](C)(C)C)CN(c2c(F)cc3c(=O)c(C(=O)O)cn(C4CC4)c3c2F)C1`, in series [1], the pKa came out at 6.03.

For the compound `NC1CN(c2c(F)cc3c(=O)c(C(=O)O)cn(C4CC4)c3c2Cl)C1`, the “Log k'” value in series [2] was -0.0264. The pKa in [1] was determined as 5.96.

Consider `C[C@H]1[C@H](N)CN1c1cc2c(cc1F)c(=O)c(C(=O)O)cn2CCF`, for which the MIC in series [3] was 0.12 µg/mL (≈ 0.356 µM); in series [4], 2 µg/mL (≈ 5.93 µM); in [5], 0.12 µg/mL (≈ 0.356 µM); in [6] it was 1 µg/mL (≈ 2.96 µM); in series [7] it was 0.25 µg/mL (≈ 0.741 µM); in series [8], 1 µg/mL (≈ 2.96 µM). In addition, the MIC in series [9] came out at 0.12 µg/mL (≈ 0.356 µM); in series [10], 2 µg/mL (≈ 5.93 µM); in series [11], 1 µg/mL (≈ 2.96 µM); in series [12], 0.25 µg/mL (≈ 0.741 µM); in series [13], 1 µg/mL (≈ 2.96 µM). In addition, the “Log k'” value in series [2] is listed as -0.1459.

As for `NC1CN(c2cc3c(cc2F)c(=O)c(C(=O)O)cn3C2CC2)C1`, the “Log k'” value in [2] is -0.0607. The pKa in series [1] is 6.49.

Turning to `C[C@H]1[C@@H](O)CN1c1cc2c(cc1F)c(=O)c(C(=O)O)cn2C1CC1`, the MIC in series [3] amounted to 0.25 µg/mL (≈ 0.752 µM); in series [4] it was 4 µg/mL (≈ 12 µM); in [5] it was 0.5 µg/mL (≈ 1.5 µM); in series [6], 0.25 µg/mL (≈ 0.752 µM); in series [7] it was 0.015 µg/mL (≈ 0.0451 µM); in series [8], 0.25 µg/mL (≈ 0.752 µM). Further, the MIC in [9] was found to be 0.25 µg/mL (≈ 0.752 µM); in series [10], 2 µg/mL (≈ 6.02 µM); in [11], 0.25 µg/mL (≈ 0.752 µM); in series [12], 0.5 µg/mL (≈ 1.5 µM); in [13] it was 0.25 µg/mL (≈ 0.752 µM). For the same compound, the “Log k'” value in series [2] is given as 0.3299.

In the case of `CCn1cc(C(=O)O)c(=O)c2cc(F)c(N3C[C@@H](N)[C@@H]3C)nc21`, the MIC was found to be 0.12 µg/mL (≈ 0.375 µM) in series [3]; 2 µg/mL (≈ 6.24 µM) in series [4]; 0.25 µg/mL (≈ 0.78 µM) in [5]; 0.5 µg/mL (≈ 1.56 µM) in series [6]; 0.12 µg/mL (≈ 0.375 µM) in series [7]; 0.5 µg/mL (≈ 1.56 µM) in series [8]. Moreover, the MIC worked out at 0.12 µg/mL (≈ 0.375 µM) in [9]; 2 µg/mL (≈ 6.24 µM) in series [10]; 0.5 µg/mL (≈ 1.56 µM) in series [11]; 0.25 µg/mL (≈ 0.78 µM) in [12]; 0.5 µg/mL (≈ 1.56 µM) in series [13]. In addition, in series [2], the “Log k'” value was -0.1061.

Take `CC1(C)[C@@H](N)CN1c1nc2c(cc1F)c(=O)c(C(=O)O)cn2C1CC1`: the MIC stood at 0.12 µg/mL (≈ 0.346 µM) in series [3]; 2 µg/mL (≈ 5.77 µM) in [4]; 0.25 µg/mL (≈ 0.722 µM) in [5]; 0.12 µg/mL (≈ 0.346 µM) in series [6]; 0.06 µg/mL (≈ 0.173 µM) in [7]; 0.5 µg/mL (≈ 1.44 µM) in [8]. The MIC in series [9] stood at 0.06 µg/mL (≈ 0.173 µM); in series [10] it was 2 µg/mL (≈ 5.77 µM); in series [11], 0.12 µg/mL (≈ 0.346 µM); in series [12], 0.25 µg/mL (≈ 0.722 µM); in series [13] it was 0.06 µg/mL (≈ 0.173 µM). Moreover, the “Log k'” value in [2] is -0.0223.

For `CC[C@H]1[C@@H](O)CN1c1cc2c(cc1F)c(=O)c(C(=O)O)cn2C1CC1`, the minimal inhibitory concentration (MIC) in series [3] worked out at 0.5 µg/mL (≈ 1.44 µM); in series [4], 8 µg/mL (≈ 23.1 µM); in series [5], 1 µg/mL (≈ 2.89 µM); in [6], 0.5 µg/mL (≈ 1.44 µM); in [7] it was 0.06 µg/mL (≈ 0.173 µM); in [8], 0.5 µg/mL (≈ 1.44 µM). Further, the minimum inhibitory concentration (MIC) was determined as 0.5 µg/mL (≈ 1.44 µM) in [9]; 8 µg/mL (≈ 23.1 µM) in series [10]; 1 µg/mL (≈ 2.89 µM) in series [11]; 2 µg/mL (≈ 5.77 µM) in [12]; 1 µg/mL (≈ 2.89 µM) in [13]. Also, the “Log k'” value in series [2] stood at 0.529.

As for `C[C@H]1[C@H](N)CN1c1c(F)cc2c(=O)c3c(=O)[nH]sc3n(C3CC3)c2c1F`, the MIC in series [3] is 0.03 µg/mL (≈ 0.0793 µM); in series [4], 1 µg/mL (≈ 2.64 µM); in [5] it was 0.06 µg/mL (≈ 0.159 µM); in series [6] it was 0.12 µg/mL (≈ 0.317 µM); in [7] it was 0.06 µg/mL (≈ 0.159 µM); in series [8], 0.12 µg/mL (≈ 0.317 µM). For the same compound, the MIC in series [9] was 0.03 µg/mL (≈ 0.0793 µM); in series [10], 0.25 µg/mL (≈ 0.661 µM); in series [11], 0.12 µg/mL (≈ 0.317 µM); in series [12], 0.12 µg/mL (≈ 0.317 µM); in series [13] it was 0.06 µg/mL (≈ 0.159 µM). The “Log k'” value in series [2] is listed as 0.1134.

As for `C[C@H]1[C@H](N)CN1c1c(F)cc2c(=O)c(C(=O)O)cn(CCF)c2c1F`, the MIC in series [3] turned out to be 0.12 µg/mL (≈ 0.338 µM); in series [4], 1 µg/mL (≈ 2.81 µM); in [5], 0.06 µg/mL (≈ 0.169 µM); in [6] it was 0.5 µg/mL (≈ 1.41 µM); in series [7], 0.12 µg/mL (≈ 0.338 µM); in [8], 0.5 µg/mL (≈ 1.41 µM). Also, the minimum inhibitory concentration (MIC) in series [9] was 0.03 µg/mL (≈ 0.0844 µM); in series [10], 2 µg/mL (≈ 5.63 µM); in [11], 0.5 µg/mL (≈ 1.41 µM); in [12], 0.12 µg/mL (≈ 0.338 µM); in series [13], 0.5 µg/mL (≈ 1.41 µM). The “Log k'” value in series [2] was -0.1024.
